The values below come from ChEMBL document CHEMBL1132342, “Novel hypotensive agents from Verbesina caracasana. 6. Synthesis and pharmacology of caracasandiamide” (1999).

Values joined by “and” are separate entries in the source; they are usually repeats but may differ in a detail not shown here. Equal entries are not always repeated.

Assay [1] deals with Rattus norvegicus. Kind of assay: Change in diastolic blood pressure after iv administration of 4.12 uM/kg in anesthetized rats. Type of assay: functional, Artery.
Assay [2] has as its system Rattus norvegicus. Kind of assay: Change in systolic blood pressure after iv administration of 800 ug/Kg compound (treatment with papaverine(1 mg/Kg/min, iv)in anesthetized rats. Type of assay: functional, Artery. The gist of the method:
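Anesthetized rats, n = 6 per group, received iv doses of 200–1600 µg/kg (ratio 2.0) either alone (control) or under pretreatment: continuous iv papaverine infusion 1 mg/kg/min, reserpine 5 mg/kg/day ip for 2 days, or hexamethonium 5 mg/kg iv. Peak changes in BP, heart rate and dP/dt recorded; means ± SE, p < 0.05 versus control.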

For assay [3], the system named is Rattus norvegicus. Kind of assay: Change in heart rate after iv administration of 100 ug/Kg in anesthetized rats. Format: functional. The gist of the method: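 Adult male Wistar rats under ip ethylurethane (10% w/v in saline, 1 mL/kg) with tracheal cannula and spontaneous breathing, kept at 37 °C. Arterial BP was recorded by femoral artery catheter; compound in saline (50 µL) was given via femoral vein at 50–3200 µg/kg, ratio 2.0. Peak change is given as mean ± SE, n = 12 (n = 7 at 3200 µg/kg).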

Assay [4] deals with Rattus norvegicus. Description: Change in heart rate after iv administration of 1600 ug/kg compound (treatment with papaverine(1 mg/kg/min, iv))in anesthetized rats. Format: functional. Put shortly: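 In anesthetized male Wistar rats, responses to iv compound (200–1600 µg/kg, ratio 2.0) were measured alone and under three pretreatments: continuous iv papaverine infusion (1 mg/kg/min), ip reserpine (5 mg/kg/day for 2 days), or iv hexamethonium (5 mg/kg). Peak changes are given as mean ± SE, n = 6 per group; p < 0.05 versus control.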

In assay [5] the test system is Rattus norvegicus. Kind of assay: Change in heart rate after iv administration of 1600 ug/Kg in the presence of adrenaline (agonist) in anesthetized rats. Type of assay: functional. Put shortly: (§1)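 Urethane-anesthetized male Wistar rats (16 rats, two equal groups) received 400 or 1600 µg/kg compound iv. Cardiovascular responses to iv agonist boluses (noradrenaline 1 µg/kg, acetylcholine 2.50 µg/kg, adrenaline, isoprenaline) were measured before and after compound dosing. Peak responses are given as mean ± SE; p < 0.05 versus control mean.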

The subject of assay [6] is Rattus norvegicus. Kind of assay: Change in heart rate after iv administration of 1600 ug/Kg in the presence of noradrenaline (agonist) in anesthetized rats. Format: functional. The gist of the method:
as §1

For assay [7], the system named is Rattus norvegicus. Kind of assay: Change in respiratory frequency after iv administration of 200 ug/Kg in anesthetized rats. Type of assay: functional. Put shortly:
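Male Wistar rats (299 ± 3 g) were anesthetized with ethylurethane ip, tracheally cannulated and breathing spontaneously, at 37 °C, and stabilized for 60 min. Doses of 50-3200 µg/kg (ratio 2.0) in saline were injected by femoral vein, 50 µL each. Recordings: femoral arterial BP, electromagnetic abdominal-aortic flow, SV from integrated pulsatile flow, polygraphic RF. Peak changes, mean ± SE, n = 12 (n = 7 at 3200).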

Regarding `COc1ccc(C2C(c3ccc(OC)c(OC)c3)[C@H](C(=O)NCCCC/N=C(\N)NCC=C(C)C)[C@@H]2C(=O)NCCCC/N=C(\N)NCC=C(C)C)cc1OC` (stereo partly drawn) [CARACASANDIAMIDE], the results for the BP in the assay with Rattus norvegicus [1] and with Rattus norvegicus [2] were -47 mmHg and -22 mmHg, respectively. In addition, the “Change in heart rate” value in the assay with Rattus norvegicus [3] was -3%. Also, the Heart rate in the assay with Rattus norvegicus [3] is -10 beats min-1; with Rattus norvegicus [4], -31 beats min-1; in the assay on Rattus norvegicus [5], 7 beats min-1; in the assay with Rattus norvegicus [6], 13 beats min-1. Also, in the assay with Rattus norvegicus [7], the “Change in respiratory frequency” value is 9 beats min-1 and 9%.
